ChEMBL document CHEMBL1140721, “Development of potent purine-derived nitrile inhibitors of the trypanosomal protease TbcatB” (J Med Chem, 2008)

Legend:
Cathepsin B = Cathepsin B (Homo sapiens, UniProt P07858); assay: Inhibition of human liver cathepsin B
Method in brief: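 Human liver enzyme at 0.56 ng/mL final in sodium acetate pH 5.5 buffer with 4 mM DTT, 0.01% Triton X-100, 0.5 mM EDTA. 20 min room-temperature preincubation with inhibitor, then Z-Arg-Arg-AMC (10 µM final). Quadruplicate. Sigmoidal IC50 fit.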

Trypanosoma brucei = assay: Antitrypanosomal activity against Trypanosoma brucei; format: functional, organism-based
Method in brief: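 Culture-adapted bloodstream T. brucei grown in HMI-9 with pen/strep, 10% heat-inactivated FBS and 10% Serum Plus at 37 °C, 5% CO2, diluted to 1 × 10^4 cells/mL. Inhibitor added from DMSO, 48 h at 37 °C, then 1 h room-temperature equilibration. Cell Titer Glo luminescence read after 8 min. Quadruplicate. IC50 by curve fitting. Values shift up to 10-fold with FBS lot.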

[1] = biological target: T1, Cathepsin B-like cysteine protease (Trypanosoma brucei, UniProt Q6R7Z5); assay: Inhibition of Trypanosoma brucei cathepsin B-like cysteine protease
T1 sequence (Q6R7Z5 whole entry): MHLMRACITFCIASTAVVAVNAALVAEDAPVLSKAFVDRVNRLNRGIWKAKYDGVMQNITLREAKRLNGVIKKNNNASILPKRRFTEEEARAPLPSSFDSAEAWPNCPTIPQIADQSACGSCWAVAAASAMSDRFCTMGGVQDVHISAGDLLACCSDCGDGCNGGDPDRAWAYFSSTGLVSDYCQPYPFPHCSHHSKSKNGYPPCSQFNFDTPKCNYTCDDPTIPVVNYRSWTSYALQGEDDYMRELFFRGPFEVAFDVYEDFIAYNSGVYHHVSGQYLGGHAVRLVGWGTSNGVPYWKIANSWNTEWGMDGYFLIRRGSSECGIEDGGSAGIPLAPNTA
Method in brief: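 Recombinant TbcatB zymogen expressed in Pichia pastoris, purified by HIC and anion exchange, titrated with CA074; 35 nM final. Inhibitor preincubated 20 min at room temperature, then Z-Phe-Arg-AMC (10 µM final). Initial rate from fluorescence (ex 350/em 460 nm) over 10 min. Triplicate. Sigmoidal IC50 fit.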

Procathepsin L = Procathepsin L (Homo sapiens, UniProt P07711); assay: Inhibition of human liver cathepsin L
Method in brief: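 Inhibitor preincubated 20 min at room temperature before Z-Phe-Arg-AMC (10 µM final). Initial rate from fluorescence (ex 350/em 460 nm) over 10 min. Quadruplicate. Sigmoidal IC50 fit.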

Sequence of Procathepsin L (P07711 whole entry): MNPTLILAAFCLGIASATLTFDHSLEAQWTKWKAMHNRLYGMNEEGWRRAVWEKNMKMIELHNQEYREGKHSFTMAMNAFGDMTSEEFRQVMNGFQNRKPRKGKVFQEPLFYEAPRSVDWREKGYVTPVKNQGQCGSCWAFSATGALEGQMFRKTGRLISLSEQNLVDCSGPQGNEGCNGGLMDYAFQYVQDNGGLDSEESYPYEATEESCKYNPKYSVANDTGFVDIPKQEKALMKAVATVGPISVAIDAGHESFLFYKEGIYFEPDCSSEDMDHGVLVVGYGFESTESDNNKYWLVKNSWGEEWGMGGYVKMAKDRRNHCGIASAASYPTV

| Compound | IC50 (Cathepsin B) | IC50 (Trypanosoma brucei) | IC50 [1] | IC50 (Procathepsin L) | EC50 (Trypanosoma brucei) |
| --- | --- | --- | --- | --- | --- |
| CCC(C)CNc1nc(C#N)nc2c1ncn2Cc1ccccc1 (configuration not stated) | > 30 µM | 3400 nM | 5 µM | 5.83 µM |  |
| N#Cc1nc(NCc2ccc(Cl)cc2)c2ncn(Cc3ccccc3)c2n1 | > 30 µM | 1500 nM | > 25 µM | > 30 µM |  |
| N#Cc1nc(NCc2ccc(Cl)c(Cl)c2)c2ncn(CCCO)c2n1 |  | 110 nM | 0.27 µM | 0.3 µM |  |
| CCCCn1cnc2c(NCc3ccc(C)cc3)nc(C#N)nc21 | > 30 µM |  | > 25 µM | 5.86 µM | 550 nM |
| N#Cc1nc(NCc2ccc(Cl)cc2)c2ncn(CCCCO)c2n1 |  | 600 nM | 4.8 µM | 4.15 µM |  |
| N#Cc1nc(NCCc2ccccc2)c2ncn(Cc3ccccc3)c2n1 | > 30 µM | 2400 nM | > 25 µM | > 30 µM |  |
| N#Cc1nc(NCc2ccc(F)cc2)c2ncn(Cc3ccccc3)c2n1 | > 30 µM | 900 nM | 3.3 µM | 13.5 µM |  |
| N#Cc1nc(NCc2ccc(Cl)c(Cl)c2)c2ncn(CCO)c2n1 | > 30 µM | 600 nM | 1.4 µM | 0.3 µM |  |
| CCCCn1cnc2c(NCCc3ccccc3)nc(C#N)nc21 | > 30 µM | 1500 nM | 16 µM | 17.1 µM |  |
| Cc1cccc(CNc2nc(C#N)nc3c2ncn3CC2CCCCC2)c1 | > 30 µM | 2200 nM | > 25 µM | > 30 µM |  |
| N#Cc1nc(NCc2ccccc2)c2ncn(CCCO)c2n1 |  |  | 12 µM | 2.27 µM | 2900 nM |
| Cc1cccc(CNc2nc(C#N)nc3c2ncn3C2CCCC2)c1 | > 30 µM | 1100 nM | > 25 µM | 10.5 µM |  |
| N#Cc1nc(NCc2ccccc2)c2ncn(Cc3ccccc3)c2n1 | > 30 µM | 2000 nM | 6 µM | 12.2 µM |  |
| N#Cc1nc(NC2CCCCC2)c2ncn(Cc3ccccc3)c2n1 | 17.7 µM | 330 nM | 2.3 µM | 3.79 µM |  |
| CC(Nc1nc(C#N)nc2c1ncn2Cc1ccccc1)c1ccccc1 (configuration not stated) | > 30 µM | 1300 nM | > 25 µM | > 30 µM |  |
| N#Cc1nc(NCc2ccc(Cl)c(Cl)c2)c2ncn(Cc3ccccc3)c2n1 | > 30 µM |  | 15 µM | 14.9 µM | 260 nM |
| Cc1ccc(CNc2nc(C#N)nc3c2ncn3CCCO)cc1 | 7.69 µM |  | 4.2 µM | 1.17 µM | 900 nM |
| N#Cc1nc(NCc2ccccc2)c2ncn(C3CCCC3)c2n1 | > 30 µM | 1700 nM | > 25 µM | 13.4 µM |  |
| N#Cc1nc(NCc2ccc(Cl)cc2)c2ncn(Cc3cccnc3)c2n1 | > 30 µM | 500 nM | > 25 µM | > 30 µM |  |
| Cc1ccc(CNc2nc(C#N)nc3c2ncn3Cc2ccccc2)cc1 | > 30 µM |  | > 25 µM | 12.9 µM | 560 nM |
| CCCCn1cnc2c(NCc3ccccc3)nc(C#N)nc21 | > 30 µM | 1700 nM | 14 µM | 4.38 µM |  |
| CCCCn1cnc2c(NCc3ccc(F)cc3)nc(C#N)nc21 | > 30 µM | 700 nM | 7.1 µM | 6.84 µM |  |
| CCCCn1cnc2c(NC(C)c3ccccc3)nc(C#N)nc21 (configuration not stated) | > 30 µM | 1500 nM | > 25 µM | 9.4 µM |  |
| CCCCn1cnc2c(NCc3cccc(C)c3)nc(C#N)nc21 | > 30 µM | 270 nM | 11 µM | 3.91 µM |  |
| COc1ccc(Cn2cnc3c(NCc4ccc(Cl)cc4)nc(C#N)nc32)cc1 | > 30 µM | 270 nM | 23 µM | > 30 µM |  |
| COCOCCn1cnc2c(NCc3ccc(Cl)c(Cl)c3)nc(C#N)nc21 | > 30 µM | 320 nM | 0.8 µM | 0.87 µM |  |
| N#Cc1nc(NCc2ccc(F)cc2)c2ncn(CCCCO)c2n1 | > 30 µM | 800 nM | 18 µM | 6.68 µM |  |
| CCCCn1cnc2c(NCc3ccc(Br)cc3)nc(C#N)nc21 | > 30 µM | 540 nM | 8.4 µM | 9.62 µM |  |

| Compound | IC50 (Cathepsin B) | IC50 (Trypanosoma brucei) | IC50 [1] | IC50 (Procathepsin L) | EC50 (Trypanosoma brucei) |
| --- | --- | --- | --- | --- | --- |
| CCCCn1cnc2c(NCc3ccc(OC)cc3)nc(C#N)nc21 | > 30 µM |  | 6 µM | 2.28 µM | 390 nM |
| N#Cc1nc(NCc2ccc(Cl)cc2)c2ncn(CCCO)c2n1 |  | 310 nM | 0.57 µM | 0.61 µM |  |
| N#Cc1nc(NCc2ccc(Cl)c(Cl)c2)c2ncn(CC(O)CO)c2n1 (configuration not stated) | > 30 µM | 450 nM | 1.2 µM | 0.42 µM |  |
| N#Cc1nc(NCc2ccc(Br)cc2)c2ncn(CCCc3ccccc3)c2n1 | > 30 µM | 420 nM | > 25 µM | > 30 µM |  |
| N#Cc1nc(NCc2ccc(Cl)cc2)c2ncn(Cc3cccc(C(F)(F)F)c3)c2n1 | > 30 µM | 340 nM | > 25 µM | > 30 µM |  |
| N#Cc1nc(NCCc2ccccc2)c2ncn(Cc3cccnc3)c2n1 | > 30 µM | 4400 nM | 10 µM | 17.1 µM |  |
| COc1ccc(CNc2nc(C#N)nc3c2ncn3Cc2ccccc2)cc1 | > 30 µM |  | 4.5 µM | 8.05 µM | 1000 nM |
| COc1ccc(CNc2nc(C#N)nc3c2ncn3C2CCCC2)cc1 | > 30 µM | 800 nM | 7 µM | 4 µM |  |
| N#Cc1nc(NC2CCCCC2)c2ncn(C3CCCCC3)c2n1 | 23.6 µM | 1400 nM | 8.3 µM | 3.3 µM |  |
| N#Cc1nc(NCc2ccc(Cl)cc2)c2ncn(C3CCCC3)c2n1 | > 30 µM | 1200 nM | 19 µM | 13.5 µM |  |
| CC(Nc1nc(C#N)nc2c1ncn2C1CCCC1)c1ccccc1 (configuration not stated) | > 30 µM | 3400 nM | > 25 µM | 11.8 µM |  |
| CCCCCCNc1nc(C#N)nc2c1ncn2CC1CCCCC1 | > 30 µM | 3600 nM | > 25 µM | > 30 µM |  |
| N#Cc1nc(NCc2ccc(Br)cc2)c2ncn(Cc3ccccc3)c2n1 | > 30 µM | 1100 nM | > 25 µM | 28.9 µM |  |
| N#Cc1nc(NCc2ccccc2)c2ncn(Cc3cccc(C(F)(F)F)c3)c2n1 | > 30 µM | 260 nM | 2.8 µM | > 30 µM |  |
| CCCCn1cnc2c(NCc3ccc(Cl)c(Cl)c3)nc(C#N)nc21 | > 30 µM | 180 nM | 4.1 µM | 1.82 µM |  |
| Cc1ccc(C(=O)Nc2ccc(S(=O)(=O)O)c3cc(S(=O)(=O)O)cc(S(=O)(=O)O)c23)cc1NC(=O)c1cccc(NC(=O)Nc2cccc(C(=O)Nc3cc(C(=O)Nc4ccc(S(=O)(=O)O)c5cc(S(=O)(=O)O)cc(S(=O)(=O)O)c45)ccc3C)c2)c1 [SURAMIN] | > 30 µM | 130 nM |  |  |  |
| CCCCCCNc1nc(C#N)nc2c1ncn2C1CCCC1 | > 30 µM | 1500 nM | > 25 µM | 28.4 µM |  |
| CCCCn1cnc2c(NCc3ccc(Cl)cc3)nc(C#N)nc21 | > 30 µM | 850 nM | 10 µM | 5.06 µM |  |
| COC(CCn1cnc2c(NCc3ccc(Cl)c(Cl)c3)nc(C#N)nc21)OC | > 30 µM | 220 nM | 3.4 µM | 0.5 µM |  |
| CCCn1cnc2c(NC3CCCCC3)nc(C#N)nc21 | 19 µM | 12000 nM | 8.3 µM | 2.53 µM |  |
| N=C(N)c1ccc(/N=N/Nc2ccc(C(=N)N)cc2)cc1 [DIMINAZENE] | > 30 µM | 20 nM |  |  |  |
| COc1ccc(Cn2cnc3c(NCc4ccccc4)nc(C#N)nc32)cc1 | > 30 µM |  | 11 µM | 26.9 µM | 400 nM |
| CCCCCCNc1nc(C#N)nc2c1ncn2Cc1ccccc1 | > 30 µM | 700 nM | > 25 µM | > 30 µM |  |
| N#Cc1nc(NCc2ccc(Cl)c(Cl)c2)c2ncn(CCCCCO)c2n1 | > 30 µM | 60 nM | 0.93 µM | 0.8 µM |  |
| N#Cc1nc(NCc2ccccc2)c2ncn(CC3CCCCO3)c2n1 (configuration not stated) | > 30 µM |  | 11 µM | 10.8 µM | 240 nM |
| N#Cc1nc(NCc2ccc(Cl)cc2)c2ncn(CC3CCCCC3)c2n1 | > 30 µM | > 10000 nM | > 25 µM | > 30 µM |  |
| CCC(C)CNc1nc(C#N)nc2c1ncn2C1CCCC1 (configuration not stated) | > 30 µM | 1100 nM | 14 µM | 2.38 µM |  |
